# TDP2 absorb: human TDP2 enzyme inhibitors, primary screen, biochemical, epi absorbance, recombinant enzyme; Tyrosyl-DNA phosphodiesterase 2 (Homo sapiens), O95551; T5PNP hydrolysis, p-nitrophenol absorbance 415 nm; inhibition, % at 12.8 µM; 370,000 tested, 0.34% active;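 active = inhibition above the mean of all tested compounds plus 3 SD, set per campaign, cut at about 25% in these data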;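 note: 0% = DMSO with enzyme and 100% = buffer with substrate but no TDP2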
# Target sequence (O95551 whole entry, looked up): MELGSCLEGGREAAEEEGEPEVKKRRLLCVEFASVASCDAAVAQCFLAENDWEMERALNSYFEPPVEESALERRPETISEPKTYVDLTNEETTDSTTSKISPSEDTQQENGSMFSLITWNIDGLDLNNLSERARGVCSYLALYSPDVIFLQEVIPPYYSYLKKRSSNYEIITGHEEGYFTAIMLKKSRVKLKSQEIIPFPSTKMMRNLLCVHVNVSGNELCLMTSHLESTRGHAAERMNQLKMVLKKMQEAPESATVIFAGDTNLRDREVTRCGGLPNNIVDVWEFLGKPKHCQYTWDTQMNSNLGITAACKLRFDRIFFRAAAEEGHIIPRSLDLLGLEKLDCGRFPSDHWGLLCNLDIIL
#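 Material: recombinant human TDP2; quantity: TDP2 enzyme at 120 nM final; medium: Tris-HCl pH 7.5 with MgCl2; compound: single concentration, 12.8 µM nominal, with 1% DMSO; incubation: 2 h enzyme incubation at 37 °C; signal: epi absorbance; measure: percent inhibition; benchmarks: high control without enzyme, low control DMSO plus TDP2; repeats: singlicate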
# PAD4 FP inh: human PAD4 inhibitors, primary screen, biochemical, fluorescence polarization, 1536-well format. Protein-arginine deiminase type-4 (Homo sapiens), Q9UM07. recombinant PAD4, RCA probe fluorescence polarization. inhibition, % at 6.36 µM. 330,000 tested, 0.41% active. AID 485272, 2010;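 active = percent inhibition above a cutoff equal to the mean of all tested compounds plus 3 SD, cut at about 15% in these data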;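 note: 0% = PAD4 with RCA probe and DMSO and 100% = probe without PAD4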
# eLon inh: inhibitors of E. coli Lon protease, primary screen, biochemical, fluorescence polarization; inhibition, % at 7.94 µM; purified E. coli Lon protease; 360,000 tested, 0.42% active; P0A9M0; in the data active = inhibition above about 13%, passing the limit was not always enough;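 note: 0% = enzyme with probe and DMSO and 100% = no enzyme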
# PRMT1 inh: PRMT1 methyltransferase inhibitors, primary screen, biochemical, fluorescence polarization; Protein arginine N-methyltransferase 1 (Homo sapiens), Q99873; recombinant PRMT1, activity-based probe fluorescence polarization; inhibition, % at 2.79 µM; 370,000 tested, 1.3% active; AID 652257, 2013;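 active = inhibition above about 21% made by adding two undisclosed values, limit read from the data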
# GSTO1 inh: inhibitors of recombinant GSTO1, primary screen, counter-screen for RBBP9 inhibitor project, biochemical, fluorescence polarization. inhibition, % at 5.96 µM. 300,000 tested, 1.1% active. Glutathione S-transferase omega-1 (Homo sapiens), P78417. activity-based probe fluorescence polarization;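 active = inhibition above the campaign mean inhibition plus 3 SD, cut at about 35% in these data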;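 note: 0% = GSTO1-1 with DMSO and 100% = wells lacking GSTO1-1 enzyme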
# Target sequence (P78417 whole entry, looked up): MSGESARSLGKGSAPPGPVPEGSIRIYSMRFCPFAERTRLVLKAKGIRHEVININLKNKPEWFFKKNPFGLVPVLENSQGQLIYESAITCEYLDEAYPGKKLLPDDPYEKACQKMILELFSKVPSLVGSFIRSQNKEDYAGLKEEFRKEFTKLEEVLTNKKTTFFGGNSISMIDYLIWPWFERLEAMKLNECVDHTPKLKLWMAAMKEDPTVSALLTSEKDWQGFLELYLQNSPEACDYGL
# GSTO1 inh conf: GSTO1 inhibitor hit confirmation, counter-screen for RBBP9 inhibitor project, biochemical, fluorescence polarization, triplicate. shares compounds with GSTO1 inh. recombinant GSTO1, probe fluorescence polarization. inhibition, % at 5.96 µM. 2,400 tested, 54% active. AID 2176, 2009;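 active = inhibition above the primary screen's cutoff, its mean inhibition plus 3 SD, cut at about 35% in these data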;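 note: loss of polarization as inhibitors block binding of rhodamine sulfonate ester activity probe; 0% = GSTO1 with DMSO and 100% = wells lacking GSTO1 enzyme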
# GSTO1 recomb ABPP: inhibitors of purified human GSTO1, late-stage follow-up, biochemical, gel ABPP, SE-Rh probe, percent inhibition | recombinant GSTO1, gel ABPP SE-Rh probe fluorescence | inhibition, % at 1 µM | shares compounds with GSTO1 inh | 130 tested, 30% active;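 active = inhibition of the enzyme GSTO1 above about 75%, limit read from the data; inactive = inhibition below that limit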
# PAD4 FP conf: human PAD4 inhibitors, confirmation, biochemical, fluorescence polarization | AID 488796, 2010 | recombinant PAD4, RCA probe fluorescence polarization | inhibition, % at 6.36 µM | 1,200 tested, 28% active | shares compounds with PAD4 FP inh;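 active = mean inhibition across replicates above the hit cutoff set by the earlier primary screen, cut at about 15% in these data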;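 note: inhibitors block active-site labeling by the probe so polarization falls; 0% = PAD4 with probe and DMSO and 100% = probe without PAD4 enzyme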
# The depositor's hits bear a star; . = not tested or not shown. The list is not random: actives were taken first. Their share in the collection is about 2.5%.
SMILES,TDP2 absorb,PAD4 FP inh,eLon inh,PRMT1 inh,GSTO1 inh,GSTO1 inh conf,others
CCOC(=O)Cn1cc(C=C2C(=O)N(C)C(=O)N(C)C2=O)c2ccccc21,-12,-6,-19,16,2,.,
CCCN1CCc2cccc3c2[C@H]1Cc1ccc(O)c(O)c1-3,.,4,12,.,93*,9,
COc1cccc(-c2ccc3c(c2)C2c4cnnn4-c4ccccc4C(=O)N2CC3)c1 (stereo not drawn),-5,.,.,-1,.,.,
O=P(Nc1ccccc1)(Nc1ccccc1)Oc1ccccc1,1,-4,-2,-1,0,.,
CC(C)C[C@H](NC(=O)[C@@H]1CCCN1C(=O)[C@@H](N)Cc1ccc(O)cc1)C(=O)NCC(N)=O,4,-7,-4,-5,5,.,
CC1CCN(C(=O)CCl)CC1,5,1,3,-2,93*,95*,GSTO1 recomb ABPP=83*
CC(C)CNC(=O)c1c(N)n(Cc2ccco2)c2nc3ccccc3nc12,-2,-31,-35,40*,42*,-1,
CC(C)CNC(=O)c1c(N)n(Cc2ccc3c(c2)OCO3)c2nc3ccccc3nc12,4,7,-3,-2,62*,1,
CC(=O)OC1C2CCCC1C(N1CCCC1)CC2 (stereo not drawn),-11,3,-4,2,4,.,
C[C@]12CC[C@@H]3c4ccc(O)c(O)c4CC[C@H]3[C@@H]1CC[C@@H]2O,-20,1,-6,35*,61*,8,
CC1Oc2cc3c(-c4c(O)cc(O)c5c(O)c6c(cc45)OC(C)C(C)C6=O)c(O)cc(O)c3c(O)c2C(=O)C1C (stereo not drawn),.,-7,19,.,73*,60*,
C[n+]1c2ccccc2nc2ccc(NCCO)cc21,19,84*,45,11,69*,46*,
CN1C(=O)C(=Cc2cn(CC(=O)N3CCCCC3)c3ccccc23)C(=O)N(C)C1=O,.,-5,-12,.,-8,.,
COc1ccc(-c2ccc3c(c2)CN(C(=O)NC2CCCCC2)Cc2cnnn2-3)cc1,9,.,2,5,.,.,
CN(C)c1ccc(CCN2CCOCC2)cc1,-1,-6,-2,-1,4,.,
COc1cc(O)c(C(=O)O)c(-c2cc(O)c(O)cc2C)c1,-10,1,-5,67*,64*,23,
O=[N+]([O-])c1cc(O)c(O)c([N+](=O)[O-])c1,-1,7,3,32*,39*,31,
O=C1C(c2ccccc2)=C(N2CC2)c2ccccc21,-6,-3,-10,0,41*,33,
Cn1cc(NC(=O)CCl)cn1,9,-2,7,-1,80*,89*,
C=C1C(=O)OC2CC(C)C3C=CC(=O)C3(C)C(O)C12 (stereo not drawn),.,.,-10,.,.,.,
Cc1nn(Cc2ccccc2)c(C)c1C(=O)OCC(=O)Nc1ccccc1SCC#N,6,2,-32,-4,5,.,
CN1CC[C@@]2(C)c3cc(O)ccc3N(C)C2O1 (stereo partly drawn),.,45*,20,.,85*,51*,PAD4 FP conf=9
CC(C)S(=O)(=O)N1Cc2ccc(Br)cc2-n2nncc2C1,-4,.,.,-1,.,.,
c1ccc(-c2[nH]c[n+](CC3CO3)c2-c2ccccc2)cc1 (stereo not drawn),.,3,.,.,76*,81*,GSTO1 recomb ABPP=24
O=C(CN1CCCC1=O)N1CCOCC1,-1,0,-5,-1,56*,12,
SMILES,TDP2 absorb,PAD4 FP inh,eLon inh,PRMT1 inh,GSTO1 inh,GSTO1 inh conf,others
C=C(C)Cn1c(=O)n(CC2CS2)c2ccccc21 (stereo not drawn),-1,-1,-9,-2,50*,46*,
CCC(C)/C=C(C)/C=C/C1=CC2=C(Cl)C(=O)C(C)(OC(C)=O)C(=O)C2=CO1 (stereo not drawn),.,-2,-8,.,43*,40*,
CC(C)(C)N1C(=O)NC(=O)/C(=C\c2ccc3c(c2)CCN3CCCCl)C1=O,19,1,-23,3,38*,66*,
CC(C)(C)c1ccc(O)c(N=Cc2c(O)ccc3ccccc23)c1,-6,-6,-298,31*,69*,8,
O=P(OCCCl)(OCCCl)OCCCl,0,.,.,3,.,.,
CN1CCC(O)(c2cccs2)C(C(=O)c2cccs2)C1 (stereo not drawn),-11,-2,-14,1,-3,.,
CCCNC(=O)c1c(N)n(Cc2ccc3c(c2)OCO3)c2nc3ccccc3nc12,.,-7,-10,.,16,.,
Cc1cc(NC(=O)COC(=O)c2c(C)nn(Cc3ccccc3)c2C)no1,-1,-4,-5,-3,4,.,
Cc1cc(C)n2c(Br)c(CN3CC4CC(C3)c3cccc(=O)n3C4)nc2n1 (stereo not drawn),6,-1,6,2,-2,.,
c1ccc(OCC2CO2)cc1 (stereo not drawn),0,-3,8,-2,.,.,
N=c1sccn1Cc1ccc(Cl)cc1Cl,12,0,-5,0,75*,7,
COC(=O)C1=C(c2ccc(OC(F)(F)F)cc2)C[C@@H]2CC[C@H]1N2C(=O)NCc1ccco1,1,.,.,1,.,.,
O=C1NCN(c2ccccc2)C12CCN(C(c1ccccc1)c1nnnn1Cc1ccccc1)CC2 (stereo not drawn),0,.,1,3,.,.,
Cc1cc(NC(=O)CCl)no1,-4,2,-5,0,87*,98*,
O=c1[nH]c(=O)n(Cc2ccco2)c(O)c1/C=N/N1CCCCCC1,0,-6,5,4,-7,.,
CCN1C(=O)/C(=C/c2ccc3c(c2)CCN3CCCCl)C(=O)NC1=S,-1,-5,-13,11,56*,70*,
COC1C(O)C(C)OC(OC2C(Oc3cccc4c(O)c5c(=O)oc6ccc(C)c7c(=O)oc(c34)c5c67)OC(C)C(O)C2O)C1O (stereo not drawn),2,.,2,2,.,.,
Cc1cc(C(=O)OCC(=O)Nc2ccc(F)cc2)c(C)n1C1CC1,-6,-1,-6,0,.,.,
CCOC(=O)[C@]12Cc3c(cc(OC)c(OC)c3OC)[C@H]1N(C1CCCCC1)C(=O)c1ccccc12,10,.,-1,1,.,.,
O=C1NC(=S)N(C2CC2)C(=O)/C1=C/c1ccc2c(c1)CCN2CCCCl,1,-6,-25,35*,56*,63*,
Oc1ccc2c3c1O[C@H]1c4[nH]c5ccccc5c4C[C@@]4(O)C(C2)N(CC2CC2)CC[C@]314,.,-3,.,.,40*,3,

# Screening data deposited in PubChem BioAssay by The Scripps Research Institute Molecular Screening Center.
